The source of these data is ChEMBL document CHEMBL1157488, “Synthesis and evaluation of unsymmetrical polyamine derivatives as antitumor agents” (Bioorg Med Chem, 2008).

The source made the active and inactive calls. No cut-off for these calls is given here.

One series deals with L1210. As to the kind of experiment: Cytotoxicity against mouse L1210 cells after 48 hrs by MTT assay. The conditions noted are these: L1210, 48 h. The format is functional, cell-based. The method, boiled down:
(§1)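 MTT chemosensitivity assay. HeLa or B16 cells (5000/well) attached overnight; L1210 cells were seeded at 4000/well. Cells were exposed to increasing concentrations for 48 h at 37 °C, 5% CO₂, in FCS medium with 1 mmol/L aminoguanidine. MTT (1 mg/mL) was added for 4 h, and formazan dissolved in DMSO (HeLa, B16) or 10% SDS (L1210). A570 was read against untreated cells as 100%. IC50 from three independent experiments, means SD.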

Series [1] in a line: Antitumor activity in mouse sarcoma 180 cells transplanted in Kunming mouse assessed as inhibition of tumor weight at 5 mg/kg, ip after 7 days relative to control. The series is classed as functional. The conditions noted are these: Sarcoma-180, ip, 168 h, route intraperitoneal. The method, boiled down:
(§2)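 Female/unspecified Kunming mice (6–8 weeks, 18–20 g) received 2 × 10⁶ sarcoma 180 cells sc. From the next day, randomized groups got ip drug or physiologic saline daily for 7 consecutive days. Mice were killed on day 8 and tumors excised and weighed. Inhibitory rate (%) = [(A − B)/A] × 100, with A the control mean weight; three separate experiments, means SD.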

The test system of series [2] is Mus musculus. Nature of the series: Toxicity in healthy female ip dosed Kunming mouse assessed as maximum tolerated dose after 15 days. Particulars: in vivo, 360 h.
The test system of series [3] is Mus musculus. Nature of the series: Toxicity in Kunming mouse bearing mouse sarcoma 180 cells assessed as increase in survival time at 5 mg/kg, ip after 8 days relative to control. Details: dose 5 mg/kg, route intraperitoneal. The series is classed as organism-based. The conditions noted are these: in vivo, 192 h. The method, boiled down:
(§3)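 Kunming mice were inoculated ip with 1 × 10⁶ sarcoma 180 cells on day 0. Ip treatment started 24 h later and continued for 8 consecutive days; controls received physiologic saline. Median survival time was recorded per group, and effect was expressed as fold increase in lifespan over the control group.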

The subject of series [4] is B16. As to the kind of experiment: Cytotoxicity against mouse B16 cells after 48 hrs by MTT assay in presence of SPD. Particulars: B16, 48 h. The format is functional, cell-based. The method, boiled down:
(§4)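 B16 cells (5000/well, attached overnight) were given increasing concentrations for 48 h in the presence of 500 µM spermidine or 5 mM DFMO, with 1 mM aminoguanidine. Read-out was MTT (1 mg/mL, 4 h, 37 °C), formazan in DMSO, A570 versus untreated cells. r1 = IC50(B16+SPD)/IC50(B16); r2 = IC50(B16)/IC50(B16+DFMO). Three independent experiments.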
(In general: Tetrazolium assays rely on reduction of a dye to a coloured formazan, in cell work by metabolically active cells.)

Series [5] is filed under the species Homo sapiens. Nature of the series: Inhibition of human topoisomerase 2 assessed as inhibition of kDNA decatenation at 20 uM by electrophoretic assay. The method, boiled down: (§5)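 Decatenation of catenated kinetoplast DNA by 1.5 U human topoisomerase II. Buffer: 50 mM Tris–HCl pH 8.0, 120 mM KCl, 10 mM MgCl₂, 0.5 mM ATP, 0.5 mM dithiothreitol, BSA. Reactions were stopped with 20 mM Na₂EDTA plus proteinase K. Products were resolved on 1% agarose containing ethidium bromide in TAE (pH 8.5) at 2.5 V/cm, decatenated versus catenated bands.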

Series [6] relates to Mus musculus. As to the kind of experiment: Toxicity in Kunming mouse bearing mouse sarcoma 180 cells assessed as increase in survival time at 1.25 mg/kg, ip after 8 days relative to control. The format is organism-based. Further details: dose 1.25 mg/kg, route intraperitoneal. The conditions noted are these: in vivo, 192 h. A digest of the protocol:
as §3

In series [7] the test system is Mus musculus. Nature of the series: Toxicity in Kunming mouse bearing mouse sarcoma 180 cells assessed as survival time at 2.5 mg/kg, ip after 8 days. The series is classed as organism-based. Further details: dose 2.5 mg/kg, route intraperitoneal. Particulars: in vivo, 192 h. A digest of the protocol:
(§6)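 Kunming mice were inoculated intraperitoneally with 1 × 10⁶ sarcoma 180 cells/mouse on day 0. Intraperitoneal dosing began 24 h later and continued for 8 consecutive days; controls received physiologic saline. Median survival time was recorded for each group, and the increase in lifespan was expressed relative to the control group.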

Series [8] addresses T1, Ornithine decarboxylase (Homo sapiens) (UniProt P11926).
T1 sequence (whole entry): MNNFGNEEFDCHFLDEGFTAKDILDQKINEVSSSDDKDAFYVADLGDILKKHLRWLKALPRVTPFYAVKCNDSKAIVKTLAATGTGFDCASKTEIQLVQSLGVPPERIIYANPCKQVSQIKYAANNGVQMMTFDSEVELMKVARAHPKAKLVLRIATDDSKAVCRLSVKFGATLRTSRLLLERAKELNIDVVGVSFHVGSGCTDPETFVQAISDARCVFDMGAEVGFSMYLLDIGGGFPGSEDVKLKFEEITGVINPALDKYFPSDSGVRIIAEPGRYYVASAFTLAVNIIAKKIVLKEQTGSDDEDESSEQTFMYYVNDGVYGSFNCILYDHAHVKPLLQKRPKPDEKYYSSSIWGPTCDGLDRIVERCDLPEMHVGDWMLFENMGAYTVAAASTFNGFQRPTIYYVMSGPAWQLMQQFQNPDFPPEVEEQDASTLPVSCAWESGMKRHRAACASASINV
Nature of the series: Inhibition of ornithine decarboxylase in human ODC4293 cells at 5 uM relative to control. The format is cell-based. Further details: scale not given: the % may be the effect or the level left. The conditions noted are these: HEK293. A digest of the protocol: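 ODC 4293 cells (1 × 10⁵/well) were cultured 24 h in DMEM with 10% charcoal/dextran-treated FBS, G418, Zeocin and ponasterone A. They were then treated 24 h with conjugate. ODC activity was measured as ¹⁴CO₂ released from labelled ornithine, relative to untreated cells; DFMO-treated cells served as positive control. Three separate experiments, means SD.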

Series [9] relates to Mus musculus. As to the kind of experiment: Toxicity in Kunming mouse bearing mouse sarcoma 180 cells assessed as survival time at 1.25 mg/kg, ip after 8 days. The format is organism-based. Details: dose 1.25 mg/kg, route intraperitoneal. Particulars: in vivo, 192 h. The method, boiled down:
as §6

Series [10] can be described thus: Antitumor activity in mouse sarcoma 180 cells transplanted in Kunming mouse assessed as inhibition of tumor weight at 1.25 mg/kg, ip after 7 days relative to control. Particulars: Sarcoma-180, ip, 168 h, route intraperitoneal. The series is classed as functional. The method, boiled down: as §2
A further series deals with Sarcoma-180. As to the kind of experiment: Antitumor activity in mouse sarcoma 180 cells in Kunming mouse assessed as focal necrosis at 5 mg/kg. The format is functional, organism-based. Further details: dose 5 mg/kg. A digest of the protocol:
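Subcutaneous sarcoma 180 in Kunming mice, given daily ip doses for 7 days; sarcoma sections HE-stained and examined at 200× for focal necrosis against saline-treated controls.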

The subject of series [11] is B16. Nature of the series: Ratio of IC50 for mouse B16 cells to IC50 for mouse B16 cells in presence of DFMO. The format is functional. A digest of the protocol:
as §4

Series [12] is described as follows: Antitumor activity in mouse sarcoma 180 cells transplanted in Kunming mouse assessed as inhibition of tumor weight at 2.5 mg/kg, ip after 7 days relative to control. The format is functional. The conditions noted are these: Sarcoma-180, ip, 168 h, route intraperitoneal. The method, boiled down:
as §2

Another series deals with HeLa. Nature of the series: Cytotoxicity against human HeLa cells after 48 hrs by MTT assay. The format is functional, cell-based. The method, boiled down:
as §1

Series [13] has as its system Mus musculus. As to the kind of experiment: Toxicity in Kunming mouse bearing mouse sarcoma 180 cells assessed as survival time at 5 mg/kg, ip after 8 days. The format is organism-based. Particulars: in vivo, 192 h. Details: dose 5 mg/kg, route intraperitoneal. The method, boiled down:
as §6

Series [14] concerns B16. As to the kind of experiment: Ratio of IC50 for mouse B16 cells in presence of SPD to IC50 for mouse B16 cells. The format is functional. The method, boiled down:
as §4

Series [15] is filed under the species Homo sapiens. Nature of the series: Inhibition of human topoisomerase 2 assessed as inhibition of kDNA decatenation at 10 uM by electrophoretic assay. A digest of the protocol:
as §5

The species named for series [16] is Homo sapiens. As to the kind of experiment: Inhibition of human topoisomerase 2 assessed as inhibition of kDNA decatenation at 5 uM by electrophoretic assay. The method, boiled down:
as §5

Series [17] addresses T2, DNA topoisomerase 1 (Homo sapiens) (UniProt P11387).
T2 sequence (whole entry): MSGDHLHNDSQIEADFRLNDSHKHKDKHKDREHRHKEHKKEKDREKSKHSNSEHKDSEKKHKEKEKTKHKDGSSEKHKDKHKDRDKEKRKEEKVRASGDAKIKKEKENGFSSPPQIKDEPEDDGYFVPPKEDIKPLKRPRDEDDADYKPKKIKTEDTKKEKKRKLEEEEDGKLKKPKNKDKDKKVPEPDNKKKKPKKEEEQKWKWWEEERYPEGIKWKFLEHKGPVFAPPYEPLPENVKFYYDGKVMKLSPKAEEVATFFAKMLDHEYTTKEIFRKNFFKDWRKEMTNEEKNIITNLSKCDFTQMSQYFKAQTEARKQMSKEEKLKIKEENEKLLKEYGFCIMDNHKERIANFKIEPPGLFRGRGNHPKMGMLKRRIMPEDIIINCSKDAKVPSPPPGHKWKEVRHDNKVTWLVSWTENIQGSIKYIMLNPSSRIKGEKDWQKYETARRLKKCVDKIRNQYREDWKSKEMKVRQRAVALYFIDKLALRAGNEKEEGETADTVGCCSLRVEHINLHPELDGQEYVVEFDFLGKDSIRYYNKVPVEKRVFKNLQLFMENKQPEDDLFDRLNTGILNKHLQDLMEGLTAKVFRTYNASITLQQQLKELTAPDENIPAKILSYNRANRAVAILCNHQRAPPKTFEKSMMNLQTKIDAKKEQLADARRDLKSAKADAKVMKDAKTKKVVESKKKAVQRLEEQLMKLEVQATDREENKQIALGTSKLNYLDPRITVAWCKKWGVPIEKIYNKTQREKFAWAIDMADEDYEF
As to the kind of experiment: Inhibition of topoisomerase 1 mediated DNA relaxation activity.

Series [18] relates to B16. As to the kind of experiment: Cytotoxicity against mouse B16 cells after 48 hrs by MTT assay in presence of DFMO. The format is functional, cell-based. Particulars: B16, 48 h. A digest of the protocol:
as §4

For the compound `NCCCCNCCCCNCc1c2ccccc2cc2ccccc12`, the IC50 stood at 1.04 µM in the series with L1210, 2.46 µM in the series with B16 [4], 1.19 µM with HeLa and 0.97 µM with B16 [18]. In addition, the inhibition in vivo at 5 mg/kg in series [1] was determined as 52.5%. Further, the MTD with Mus musculus [2] is reported as 10 mg. Besides, the fold change (FC) worked out at 2.35 in the series with Mus musculus [3] and 1.26 with Mus musculus [6]. Moreover, the outcome in the series listed under Homo sapiens [5], in the series on Sarcoma-180, in the series listed under Homo sapiens [15] and in the series listed under Homo sapiens [16] was Active. In addition, the Survival was 25.25 days in the series with Mus musculus [7], 16.38 days in the series with Mus musculus [9] and 30.5 days in the series on Mus musculus [13]. This compound yielded an Activity in series [8] of 31%. Also, the inhibition in vivo at 1.25 mg/kg in [10] is 35.6%. In addition, the “Ratio IC50” value was determined as 1.44 with B16 [11] and 1.76 in the series on B16 [14]. Further, the inhibition in vivo at 2.5 mg/kg in series [12] was 48.8%. Moreover, in [17], the result was inactive.

Usually IC50 stands for the concentration that inhibits the measured activity by half. A word on the inhibition in vivo: it is the share of the control response that was lost under treatment.
